ChEMBL document CHEMBL2057191, “Synthesis, structure-activity relationship, and pharmacological studies of novel melanin-concentrating hormone receptor 1 antagonists 3-aminomethylquinolines: reducing human ether-a-go-go-related gene (hERG) associated liabilities” (J Med Chem, 2012)

Target: hERG (KCNH2) (Homo sapiens, UniProt Q12809)
Assay: Inhibition of human ERG expressed in HMZ/CHO.8B4 cells at 10 uM by patch clamp assay
Format: cell-based
Conditions: HMZ/CHO.8B4 cells expressing human ERG

Chain of hERG (KCNH2) (Q12809 whole entry): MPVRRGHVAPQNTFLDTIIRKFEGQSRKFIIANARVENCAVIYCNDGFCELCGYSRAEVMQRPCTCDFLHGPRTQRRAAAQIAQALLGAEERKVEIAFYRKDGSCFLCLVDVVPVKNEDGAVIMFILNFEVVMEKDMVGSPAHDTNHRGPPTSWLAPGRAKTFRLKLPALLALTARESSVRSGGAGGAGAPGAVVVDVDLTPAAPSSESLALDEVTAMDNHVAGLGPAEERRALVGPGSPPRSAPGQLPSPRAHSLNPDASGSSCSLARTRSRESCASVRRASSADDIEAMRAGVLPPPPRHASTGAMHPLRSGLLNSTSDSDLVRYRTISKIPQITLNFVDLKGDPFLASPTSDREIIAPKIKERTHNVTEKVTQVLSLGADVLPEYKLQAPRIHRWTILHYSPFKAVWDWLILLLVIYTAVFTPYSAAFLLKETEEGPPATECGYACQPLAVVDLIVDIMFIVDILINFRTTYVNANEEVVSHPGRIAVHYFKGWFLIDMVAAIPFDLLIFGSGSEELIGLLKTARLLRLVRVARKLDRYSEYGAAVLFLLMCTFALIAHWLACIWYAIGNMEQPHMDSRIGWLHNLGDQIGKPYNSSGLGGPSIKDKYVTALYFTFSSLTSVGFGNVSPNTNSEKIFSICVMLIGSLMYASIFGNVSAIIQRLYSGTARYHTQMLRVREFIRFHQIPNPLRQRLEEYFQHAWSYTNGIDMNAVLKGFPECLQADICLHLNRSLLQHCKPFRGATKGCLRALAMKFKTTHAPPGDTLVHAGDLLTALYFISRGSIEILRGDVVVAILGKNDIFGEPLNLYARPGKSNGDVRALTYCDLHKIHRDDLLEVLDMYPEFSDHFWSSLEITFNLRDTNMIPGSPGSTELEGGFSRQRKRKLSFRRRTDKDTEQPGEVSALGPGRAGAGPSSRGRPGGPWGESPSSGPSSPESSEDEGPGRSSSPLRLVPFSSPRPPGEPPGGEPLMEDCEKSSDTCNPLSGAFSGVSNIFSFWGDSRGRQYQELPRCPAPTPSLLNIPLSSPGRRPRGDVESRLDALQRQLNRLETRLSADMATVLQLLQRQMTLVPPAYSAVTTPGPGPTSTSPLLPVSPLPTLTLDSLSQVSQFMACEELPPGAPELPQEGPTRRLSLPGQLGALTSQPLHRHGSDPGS

SMILES | inhibition at 10 µM [%]
Cc1c(NC(=O)c2ccc(OCC3CC3)cc2)ccc2cc([C@@H](C)N3CCCC3)cnc12 | 88.1
CC(=O)NCCNC(C)c1cnc2c(C)c(NC(=O)c3ccc(OCC4CC4)cc3)ccc2c1 (racemic) | 29.3
Cc1c(NC(=O)c2ccc(OCC3CC3)cc2)ccc2cc(C(C)NCC(C)(C)O)cnc12 (racemic) | 63.3
CC(=O)NCCN[C@@H](C)c1cnc2c(C)c(NC(=O)c3ccc(OCC4CC4)cc3)ccc2c1 | 33.3
Cc1c(NC(=O)c2ccc(-c3ccc(F)cc3)cc2)ccc2cc(CN3CCCC3)cnc12 | 93.8
Cc1c(NC(=O)c2ccc(OCC3CC3)cc2)ccc2cc(C(C)NCCO)cnc12 (racemic) | 84.8
Cc1c(NC(=O)c2ccc(OCC3CC3)cc2)ccc2cc(C(C)N3CC[C@H](O)C3)cnc12 (mixture of isomers) | 58.4
CC(=O)NCCN[C@H](C)c1cnc2c(C)c(NC(=O)c3ccc(OCC4CC4)cc3)ccc2c1 | 33.2

Test system: Rattus norvegicus
Assay: Antiobesity activity in po dosed diet induced obese F344 rat model assessed as inhibition of food intake administered qd for 2 days
Format: functional, organism-based
Conditions: not given
Summary of the method: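 Male F344/Jcl rats, 32 weeks old, on high-fat diet from 5 weeks of age, housed singly on a 7:00–19:00 light cycle, habituated to oral water dosing, grouped by food intake and body weight (n = 6). Dosed orally at 1, 3, 5 or 10 mg/kg in 0.5% methylcellulose (2 mL/kg) at 5:00 p.m. on days 0 and 1. Cumulative intake on days 1 and 2 expressed as ratio to vehicle group; Williams test.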

SMILES | inhibition
CC(=O)NCCN[C@H](C)c1cnc2c(C)c(NC(=O)c3ccc(OCC4CC4)cc3)ccc2c1 | Dose-dependent effect

Test system: not listed separately
Assay: Total clearance in Sprague-Dawley rat plasma at 1 mg/kg, iv
Format: ADME, organism-based
Parameters: dose 1 mg/kg, route intravenous
Conditions: not given
Summary of the method: (§1)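 Male Sprague-Dawley rats, 8 weeks old, given intravenous dose.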

clearance [mL/min/kg] | SMILES
11.5 | CC(=O)NCCN[C@H](C)c1cnc2c(C)c(NC(=O)c3ccc(OCC4CC4)cc3)ccc2c1

Test system: not listed separately
Assay: Tmax in Sprague-Dawley rat at 3 mg/kg, po
Format: ADME, organism-based
Parameters: dose 3 mg/kg, route oral
Conditions: in vivo
Summary of the method: (§2)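 Male Sprague-Dawley rats, 8 weeks old, given oral dose.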

Tmax [h] | SMILES
4 | CC(=O)NCCN[C@H](C)c1cnc2c(C)c(NC(=O)c3ccc(OCC4CC4)cc3)ccc2c1

Target: Voltage-gated inwardly rectifying potassium channel KCNH2 (Homo sapiens, UniProt Q12809)
Assay: Inhibition of human ERG expressed in HMZ/CHO.8B4 cells assessed as inhibition of Rb+ efflux at 30 uM after 30 mins by flame atomic absorption spectrometer analysis relative to astemizole
Format: cell-based
Conditions: 0.5 h
Summary of the method: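 HMZ/CHO.8B4 cells stably expressing hERG, 4 × 10⁴ cells/well, 24 h on collagen, Rb-loaded 3 h at 37 °C (5.4 mM RbCl, pH 7.4). Compound added for 30 min (n = 7), then 5 min stimulation with 50 mM KCl. Supernatant and lysate Rb⁺ read by flame atomic absorption. Fractional efflux normalized to background and maximum; astemizole as 0, vehicle as 1.0.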

Chain of Voltage-gated inwardly rectifying potassium channel KCNH2 (Q12809 whole entry): as above

SMILES | Ratio
Cc1c(NC(=O)c2ccc(OCC3CC3)cc2)ccc2cc(CN3CCCC3)cnc12 | 0.9
Cc1c(NC(=O)c2ccc(OCC3CC3)cc2)ccc2cc(C(C)N3CCCCCC3)cnc12 (racemic) | 0.73
Cc1c(NC(=O)c2ccc(OCC3CC3)cc2)ccc2cc([C@@H](C)N3CCCC3)cnc12 | 1.11
Cc1c(NC(=O)c2ccc(OCC3CC3)cc2)ccc2cc([C@H](C)N3CCCC3)cnc12 | 0.85
Cc1c(NC(=O)c2ccc(OCC(C)C)cc2)ccc2cc(CN3CCCC3)cnc12 | 0.7
Cc1c(NC(=O)c2ccc(-c3ccc(F)cc3)cc2)ccc2cc(CN3CCCC3)cnc12 | 0.17
Cc1c(NC(=O)c2ccc(OCC3CC3)cc2)ccc2cc(C(C)N3CCCC3)cnc12 (racemic) | 1.02
CCCCCC(=O)c1ccc(C(=O)Nc2ccc3cc(CN4CCCC4)cnc3c2C)cc1 | 0.48

Target: Melanin-concentrating hormone receptor 1 (Rattus norvegicus, UniProt P97639)
Assay: Displacement of [125I]MCH from rat MCHR1 expressed in CHO cells after 60 mins by liquid scintillation counting
Format: cell-based
Conditions: not given
Summary of the method: (§3)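 Membrane homogenates from CHO cells stably expressing human or rat MCHR1 in 25 mM Tris-HCl pH 7.5 with EDTA, BSA and protease inhibitors. Membrane protein 2 μg/mL (human) or 4 μg/mL (rat). Nonspecific binding defined with 0.3 μM MCH(1–19). Filter radioactivity counted. IC50 from one experiment in duplicate.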

Chain of Melanin-concentrating hormone receptor 1 (Rattus norvegicus, UniProt P97639) (P97639 whole entry): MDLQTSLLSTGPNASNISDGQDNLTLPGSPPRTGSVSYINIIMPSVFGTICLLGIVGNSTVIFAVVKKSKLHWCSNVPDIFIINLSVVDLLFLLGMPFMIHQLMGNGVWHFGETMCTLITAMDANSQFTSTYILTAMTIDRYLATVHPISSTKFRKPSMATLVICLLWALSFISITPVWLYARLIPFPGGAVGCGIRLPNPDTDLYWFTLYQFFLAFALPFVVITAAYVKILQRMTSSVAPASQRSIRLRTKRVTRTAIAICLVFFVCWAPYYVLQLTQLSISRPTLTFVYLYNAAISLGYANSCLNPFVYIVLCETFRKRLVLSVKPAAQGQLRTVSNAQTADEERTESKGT

SMILES | IC50 [nM]
Cc1c(NC(=O)c2ccc(OCC(C)C)cc2)ccc2cc(CN3CCCC3)cnc12 | 6.7
Cc1c(NC(=O)c2ccc(OCC3CC3)cc2)ccc2cc(CN3CCCC3C)cnc12 (racemic) | 6.7

Next, values leading:

IC50 [nM] | SMILES
1.6 | Cc1c(NC(=O)c2ccc(OCC3CC3)cc2)ccc2cc(CN3CCCC3)cnc12
5.6 | Cc1c(NC(=O)c2ccc(OCC3CC3)cc2)ccc2cc(C(C)N3CCCCCC3)cnc12 (racemic)
1.9 | Cc1c(NC(=O)c2ccc(OCC3CC3)cc2)ccc2cc([C@@H](C)N3CCCC3)cnc12
8 | Cc1c(NC(=O)c2ccc(OCC3CC3)cc2)ccc2cc([C@H](C)N3CCCC3)cnc12
2.7 | Cc1c(NC(=O)c2ccc(OCC3CC3)cc2)ccc2cc(C(C)NCC(C)(C)O)cnc12 (racemic)
1 | Cc1c(NC(=O)c2ccc(-c3ccc(F)cc3)cc2)ccc2cc(CN3CCCC3)cnc12
4.2 | Cc1c(NC(=O)c2ccc(OCC3CC3)cc2)ccc2cc(C(C)N3CCCC3)cnc12 (racemic)

Target: T1, Melanin-concentrating hormone receptor 1 (Homo sapiens, UniProt Q99705)
Assay: Antagonist activity at human MCHR1 expressed in CHO cells assessed as inhibition of MCH-stimulated arachidonic acid release after 45 mins by liquid scintillation counting
Format: functional, cell-based
Conditions: not given

T1 sequence (Q99705 whole entry): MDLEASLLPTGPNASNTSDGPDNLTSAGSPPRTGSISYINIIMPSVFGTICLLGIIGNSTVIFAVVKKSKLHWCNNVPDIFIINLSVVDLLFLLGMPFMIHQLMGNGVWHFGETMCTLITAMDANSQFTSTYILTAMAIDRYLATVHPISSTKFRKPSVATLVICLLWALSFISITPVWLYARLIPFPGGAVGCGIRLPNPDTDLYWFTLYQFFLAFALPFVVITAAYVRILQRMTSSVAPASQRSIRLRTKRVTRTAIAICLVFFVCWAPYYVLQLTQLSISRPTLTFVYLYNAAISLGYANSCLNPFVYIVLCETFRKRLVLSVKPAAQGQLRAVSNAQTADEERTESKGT

IC50 [nM] | SMILES
4.3 | Cc1c(NC(=O)c2ccc(OCC3CC3)cc2)ccc2cc(CN3CCCC3)cnc12
3.4 | Cc1c(NC(=O)c2ccc(OCC3CC3)cc2)ccc2cc(C(C)N3CCCCCC3)cnc12 (racemic)
2.9 | Cc1c(NC(=O)c2ccc(OCC3CC3)cc2)ccc2cc([C@@H](C)N3CCCC3)cnc12
4 | Cc1c(NC(=O)c2ccc(OCC3CC3)cc2)ccc2cc([C@H](C)N3CCCC3)cnc12
6.4 | Cc1c(NC(=O)c2ccc(OCC3CC3)cc2)ccc2cc(C(C)NCC(C)(C)O)cnc12 (racemic)
6.4 | Cc1c(NC(=O)c2ccc(OCC3CC3)cc2)ccc2cc(C(C)N3CCCC3)cnc12 (racemic)

Test system: not listed separately
Assay: Cmax in Sprague-Dawley rat plasma at 3 mg/kg, po
Format: ADME, organism-based
Parameters: dose 3 mg/kg, route oral
Conditions: not given
Summary of the method: as §2

Cmax [ng/mL] | SMILES
274 | CC(=O)NCCN[C@H](C)c1cnc2c(C)c(NC(=O)c3ccc(OCC4CC4)cc3)ccc2c1

Test system: not listed separately
Assay: Bioavailability in Sprague-Dawley rat
Format: ADME, organism-based
Conditions: in vivo

bioavailability [%] | SMILES
43 | CC(=O)NCCN[C@H](C)c1cnc2c(C)c(NC(=O)c3ccc(OCC4CC4)cc3)ccc2c1

Test system: not listed separately
Assay: AUC (0 to 24 hrs) in Sprague-Dawley rat at 3 mg/kg, po
Format: ADME, organism-based
Parameters: time < 24 hr, dose 3 mg/kg, route oral
Conditions: plasma
Summary of the method: as §2

AUC(0-t) at 24 h [ng·h/mL] | SMILES
1940 | CC(=O)NCCN[C@H](C)c1cnc2c(C)c(NC(=O)c3ccc(OCC4CC4)cc3)ccc2c1

Target: T1, Melanin-concentrating hormone receptor 1
Assay: Displacement of [125I]MCH from human MCHR1 expressed in CHO cells after 60 mins by liquid scintillation counting
Format: cell-based
Conditions: not given
Summary of the method: as §3

SMILES | IC50 [nM]
Cc1c(NC(=O)c2ccc(OCC(C)C)cc2)ccc2cc(CN3CCCC3)cnc12 | 4.4
Cc1c(NC(=O)c2ccc(OCC3CC3)cc2)ccc2cc(CN3CCCC3C)cnc12 (racemic) | 2.5
CCCCCC(=O)c1ccc(C(=O)Nc2ccc3cc(CN4CCCC4)cnc3c2C)cc1 | 170

Continued, values first:

IC50 [nM] | SMILES
1.8 | Cc1c(NC(=O)c2ccc(OCC3CC3)cc2)ccc2cc(CN3CCCC3)cnc12
2 | Cc1c(NC(=O)c2ccc(OCC3CC3)cc2)ccc2cc(C(C)N3CCCCCC3)cnc12 (racemic)
1.1 | Cc1c(NC(=O)c2ccc(OCC3CC3)cc2)ccc2cc([C@@H](C)N3CCCC3)cnc12
3.4 | Cc1c(NC(=O)c2ccc(OCC3CC3)cc2)ccc2cc([C@H](C)N3CCCC3)cnc12
1.5 | Cc1c(NC(=O)c2ccc(OCC3CC3)cc2)ccc2cc(C(C)NCC(C)(C)O)cnc12 (racemic)
1.7 | Cc1c(NC(=O)c2ccc(OCC3CC3)cc2)ccc2cc(C(C)N3CCCC3)cnc12 (racemic)

Test system: not listed separately
Assay: Volume of distribution at steady state in Sprague-Dawley rat at 1 mg/kg, iv
Format: ADME, organism-based
Parameters: dose 1 mg/kg, route intravenous
Conditions: in vivo, read-out: Vdss
Summary of the method: as §1

Vd [L/kg] | SMILES
1.21 | CC(=O)NCCN[C@H](C)c1cnc2c(C)c(NC(=O)c3ccc(OCC4CC4)cc3)ccc2c1

Test system: not listed separately
Assay: Lipophilicity, log D of the compound at pH 7.4
Format: physicochemical
Conditions: buffer

SMILES | logD
Cc1c(NC(=O)c2ccc(OCC(C)C)cc2)ccc2cc(CN3CCCC3)cnc12 | 3.35
CCCCCC(=O)c1ccc(C(=O)Nc2ccc3cc(CN4CCCC4)cnc3c2C)cc1 | 3.5

The remaining lines, values ahead:

logD | SMILES
2.77 | Cc1c(NC(=O)c2ccc(OCC3CC3)cc2)ccc2cc(CN3CCCC3)cnc12
3.91 | Cc1c(NC(=O)c2ccc(OCC3CC3)cc2)ccc2cc(C(C)N3CCCCCC3)cnc12 (racemic)
2.99 | Cc1c(NC(=O)c2ccc(OCC3CC3)cc2)ccc2cc([C@@H](C)N3CCCC3)cnc12
2.99 | Cc1c(NC(=O)c2ccc(OCC3CC3)cc2)ccc2cc([C@H](C)N3CCCC3)cnc12
2.67 | Cc1c(NC(=O)c2ccc(OCC3CC3)cc2)ccc2cc(C(C)NCC(C)(C)O)cnc12 (racemic)
2.77 | Cc1c(NC(=O)c2ccc(-c3ccc(F)cc3)cc2)ccc2cc(CN3CCCC3)cnc12
3 | Cc1c(NC(=O)c2ccc(OCC3CC3)cc2)ccc2cc(C(C)N3CCCC3)cnc12 (racemic)
